Laboratory results taken from ChEMBL document CHEMBL1139463, “SAR by MS: discovery of a new class of RNA-binding small molecules for the hepatitis C virus: internal ribosome entry site IIA subdomain” (J Med Chem, 2005).

What was measured:
[1] = Binding affinity to HCV 29-mer 2A RNA by MS based binding assay; set-up: species or system Hepacivirus hominis
[2] = Binding affinity to HCV 40-mer RNA by MS based binding assay; set-up: species or system Hepacivirus hominis
[3] = Cytotoxicity against Huh7 cells by MTT assay; format: cell-based, Huh-7; conditions: human
Outline: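 Huh-7 cells; viability read by MTT; 50% cytotoxic concentration (CC50) reported.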

Hepatitis C virus = assay: Reduction of HCV RNA levels by HCV replicon assay; format: functional, organism-based, Hepacivirus hominis
Outline: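 HCV replicon cells treated with compound; intracellular HCV RNA levels quantified by RT-PCR.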

Kd [1] | Kd [2] | EC50 (Hepatitis C virus) | Structure (SMILES) | CC50 [3]
48 µM | – | – | CC(C)CCOc1ccc2nc(N)n(CCCN(C)C)c2c1 | –
8 µM | – | – | CN(C)CCCn1c(N)nc2ccc(OCCN(C)C)cc21 | –
> 100 µM | – | – | CN(C)CCCOc1ccc2c(c1)nc(N)n2CCCN(C)C | –
10 µM | 17 µM | 37 µM | CN(C)CCCOc1ccc2nc(N)n(CCCN(C)C)c2c1 | > 100 µM
> 100 µM | – | – | CN(C)CCCOc1ccc2ncn(CCCN(C)C)c2c1 | –
– | 3.5 µM | 29 µM | CN(C)CCCOc1ccc2nc3n(c2c1)CC(CN(C)C)CN3 (stereo not given) | > 100 µM
– | 0.72 µM | 5.4 µM | CN(C)CC1COc2ccc3nc4n(c3c2C1)CC(CN(C)C)CN4 (stereo not given) | > 100 µM
7 µM | – | – | CN(C)CCCCOc1ccc2nc(N)n(CCCN(C)C)c2c1 | –

Continued, compound first:

Structure (SMILES) | Kd [1] | Kd [2] | EC50 (Hepatitis C virus) | CC50 [3]
Nc1nc2ccccc2n1CCCN1CCCC1 | 125 µM | – | – | –
CN(C)CCCn1c(N)nc2ccc3c(c21)CC(CN(C)C)CO3 (stereo not given) | – | 0.86 µM | 3.9 µM | > 100 µM
COc1ccc2nc(N)n(CCCN(C)C)c2c1 | 40 µM | – | – | –
COc1cccc2c1nc(N)n2CCCN(C)C | > 200 µM | – | – | –
CN(C)CCCn1c(N)nc2ccccc21 | 100 µM | > 100 µM | – | > 100 µM
CN(C)CCCn1c(N)nc2ccc(OCc3ccccc3)cc21 | 99 µM | – | – | –
Nc1nc2ccccc2n1CCCN1CCOCC1 | > 200 µM | – | – | –
CN(C)CCCn1c(N)nc2ccc3c(c21)CC(CN(C)C)O3 (stereo not given) | – | 1.7 µM | 1.5 µM | > 100 µM
CCCCN(CCCC)CCCn1c(N)nc2ccccc21 | > 200 µM | – | – | –
CN(C)CCCOc1ccc2nc(N)[nH]c2c1 | > 100 µM | – | – | –
COc1ccc2c(c1)nc(N)n2CCCN(C)C | > 200 µM | – | – | –
COc1cccc2nc(N)n(CCCN(C)C)c12 | 50 µM | – | – | –
CCN(CC)CCCn1c(N)nc2ccccc21 | 130 µM | – | – | –
CCCn1c(N)nc2ccccc21 | > 200 µM | – | – | –
